Values after ≈ are worked out from the molar mass of the structure shown. Blank lines part the entries; values can stand above or below the compound they belong to. Active and inactive are the calls of the source. The calls are words filed in the database; no cut-off is given here.
Key:
P2Y purinoceptor 14 [1] = biological target: T1, P2Y purinoceptor 14 (Homo sapiens, UniProt Q15391); assay: Inhibition of MRS4174 binding to human P2Y14R expressed in CHO cells pre-incubated for 30 mins before MRS4174 addition and further incubated for 30 mins at pH 7.4 by flow cytomtery based competitive fluorescence assay; type: cell-based
T1 sequence (Q15391 whole entry): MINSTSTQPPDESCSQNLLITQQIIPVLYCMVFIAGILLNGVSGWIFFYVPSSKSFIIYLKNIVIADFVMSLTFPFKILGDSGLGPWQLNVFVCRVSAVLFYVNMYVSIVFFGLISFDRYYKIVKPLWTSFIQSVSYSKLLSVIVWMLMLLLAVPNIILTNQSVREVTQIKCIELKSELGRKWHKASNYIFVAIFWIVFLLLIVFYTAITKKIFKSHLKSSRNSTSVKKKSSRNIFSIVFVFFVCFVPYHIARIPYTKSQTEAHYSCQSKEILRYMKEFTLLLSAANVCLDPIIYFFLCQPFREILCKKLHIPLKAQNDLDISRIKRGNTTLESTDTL

Mus musculus = assay: Antiasthmatic activity in Aspergillus oryzae protease-mediated C57BL/6J mouse model of allergic asthma assessed as reduction in eosinophil infiltration in bronchoalveolar lavage fluid at 10 mg/kg, ip dosed 30 mins before OVA aerosol challenge and measured 2 days post-challenge by cell differential count assay; type: functional, organism-based
P2Y purinoceptor 14 [2] = biological target: T2, P2Y purinoceptor 14 (Mus musculus, UniProt Q9ESG6); assay: Inhibition of MRS4174 binding to mouse P2Y14R expressed in HEK293 cells pre-incubated for 30 mins before MRS4174 addition and further incubated for 30 mins by flow cytomtery based competitive fluorescence assay; type: cell-based
T2 sequence (Q9ESG6 whole entry): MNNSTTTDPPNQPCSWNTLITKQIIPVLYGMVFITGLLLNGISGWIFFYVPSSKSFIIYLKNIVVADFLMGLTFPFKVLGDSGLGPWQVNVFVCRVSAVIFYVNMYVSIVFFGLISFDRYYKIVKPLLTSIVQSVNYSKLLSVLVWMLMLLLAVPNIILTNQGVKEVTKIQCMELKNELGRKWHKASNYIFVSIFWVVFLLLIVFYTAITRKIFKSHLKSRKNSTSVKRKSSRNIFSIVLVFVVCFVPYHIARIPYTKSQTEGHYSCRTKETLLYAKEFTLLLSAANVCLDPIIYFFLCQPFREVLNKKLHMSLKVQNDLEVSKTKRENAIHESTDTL
In short: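 Competitive whole-cell binding in HEK293 cells stably expressing N-terminally HA-tagged mouse P2Y14R, grown in a 24-well plate to 80–90% confluency. Antagonist given at 1 nM–100 μM in serum-containing EMEM for 30 min at 37 °C, then tracer added at 20 nM final for 30 min.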

[3] = Aqueous solubility at pH 7.4 by pION method; type: physicochemical
In short: (§1)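 Equilibrium aqueous solubility measured by the pION method at pH 4.0 and at pH 7.4, in μg/mL; mean ± SD.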

[4] = Aqueous solubility at pH 4 by pION method; type: physicochemical; in short: as §1
[5] = Stability in human plasma assessed as compound remaining level at 120 mins; type: ADME, cell-free; conditions: 2 h
[6] = Plasma concentration in rat at 1 mg/kg, ip after 4 hrs; type: ADME, organism-based
In short: (§2)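 Rats dosed intraperitoneally at 1, 3 and 10 mg/kg and intravenously at 0.5 mg/kg. Solubilizing vehicle was aqueous DMSO. Plasma concentrations followed over time up to 12 h. Bioavailability derived from ip exposure relative to the iv dose.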

[7] = Solubility in 10% DMSO in water; type: physicochemical; conditions: buffer
In short: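 Compound dissolved in DMSO without basification, then diluted with water to 10% DMSO at 1 mg/mL. Solubility was judged by the absence of precipitation on dilution.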

[8] = Half life in rat liver microsomes; type: ADME, Microsome
[9] = Half life in human liver microsomes; type: ADME, Microsome
[10] = Lipophilicity, change in Constant K of the compound by RP-HPLC analysis relative to PPTN; type: physicochemical
In short: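 Lipophilicity taken from reversed-phase HPLC retention time on a C18 column. Elution used a 20 min gradient of 10 to 100% acetonitrile in 10 mM triethylammonium acetate. Reported as Δk against the reference antagonist.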

[11] = Cmax in rat at 10 mg/kg, ip after 3 to 4 hrs; type: ADME, organism-based; parameters: dose 10 mg/kg, route intraperitoneal; conditions: in vivo; in short: as §2
P2Y purinoceptor 14 [12] = biological target: T1, P2Y purinoceptor 14; assay: cell-based
[13] = Stability in mouse plasma assessed as compound remaining level at 120 mins; type: ADME, cell-free; conditions: 2 h
[14] = Half life in rat at 1 mg/kg, ip; type: ADME, organism-based; conditions: in vivo
P2Y purinoceptor 14 [15] = biological target: T1, P2Y purinoceptor 14; assay: cell-based; remark: listed apart in the source
[16] = Plasma concentration in rat at 1 mg/kg, ip after 2 hrs; type: ADME, organism-based; in short: as §2
[17] = Bioavailability in rat at 1 to 10 mg/kg, ip; type: ADME, organism-based; conditions: in vivo; in short: as §2
[18] = Drug level in rat at 10 mg/kg, ip after 12 hrs; type: ADME, organism-based; conditions: in vivo; in short: as §2
P2Y purinoceptor 14 [19] = biological target: T1, P2Y purinoceptor 14; assay: cell-based; remark: listed apart in the source
[20] = Tmax in rat at 10 mg/kg, ip; type: ADME, organism-based; conditions: in vivo; in short: as §2
HepG2 = assay: Toxicity in human HepG2 cells; type: cell-based
[21] = Half life in mouse liver microsomes; type: ADME, Microsome
[22] = Half life in rat at 0.5 mg/kg, iv; type: ADME, organism-based; conditions: in vivo
[23] = biological target: Delta-type opioid receptor (Homo sapiens, UniProt P41143); assay: Binding affinity to DOR (unknown origin)
[24] = Binding affinity to sigma 2 receptor (unknown origin); parameters: species or system Homo sapiens
[25] = biological target: Sigma non-opioid intracellular receptor 1 (Homo sapiens, UniProt Q99720); assay: Binding affinity to sigma 1 receptor (unknown origin)
[26] = Unbound fraction in mouse plasma; type: ADME, cell-free
In short: (§3)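 Plasma protein binding measured at 10 μM compound in human and mouse plasma, expressed as percent unbound (mean ± SD). Verapamil and warfarin were positive controls.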

[27] = biological target: 5-hydroxytryptamine receptor 1D (Homo sapiens, UniProt P28221); assay: Binding affinity to 5HT1D receptor (unknown origin)
Cannabinoid receptor 2 [28] = biological target: T3, Cannabinoid receptor 2 (Homo sapiens, UniProt P34972); assay: Antagonist activity at CB2 receptor (unknown origin)
In short: (§4)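 Tested through the Psychoactive Drug Screening Program as functional agonist and antagonist at CB1 and CB2 cannabinoid receptors, with an upper test concentration of 10 μM.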

Cannabinoid receptor 2 [29] = biological target: T3, Cannabinoid receptor 2; assay: Agonist activity at CB2 receptor (unknown origin); in short: as §4
[30] = Unbound fraction in human plasma; type: ADME, cell-free; in short: as §3
Cannabinoid receptor 1 [31] = biological target: T4, Cannabinoid receptor 1 (Homo sapiens, UniProt P21554); assay: Antagonist activity at CB1 receptor (unknown origin); in short: as §4
Cannabinoid receptor 1 [32] = biological target: T4, Cannabinoid receptor 1; assay: Agonist activity at CB1 receptor (unknown origin); in short: as §4
D(1B) dopamine receptor = D(1B) dopamine receptor (Homo sapiens, UniProt P21918); assay: Binding affinity to dopamine D5 receptor (unknown origin)
Translocator protein = Translocator protein (Homo sapiens, UniProt P30536); assay: Binding affinity to TSPO receptor (unknown origin)
Sequence of Translocator protein (P30536 whole entry): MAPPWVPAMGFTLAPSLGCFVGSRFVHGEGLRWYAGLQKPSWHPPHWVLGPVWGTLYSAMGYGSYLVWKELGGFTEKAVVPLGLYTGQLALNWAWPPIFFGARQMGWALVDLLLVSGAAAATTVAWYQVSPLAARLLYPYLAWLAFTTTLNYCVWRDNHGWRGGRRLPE

T4 sequence (P21554 whole entry): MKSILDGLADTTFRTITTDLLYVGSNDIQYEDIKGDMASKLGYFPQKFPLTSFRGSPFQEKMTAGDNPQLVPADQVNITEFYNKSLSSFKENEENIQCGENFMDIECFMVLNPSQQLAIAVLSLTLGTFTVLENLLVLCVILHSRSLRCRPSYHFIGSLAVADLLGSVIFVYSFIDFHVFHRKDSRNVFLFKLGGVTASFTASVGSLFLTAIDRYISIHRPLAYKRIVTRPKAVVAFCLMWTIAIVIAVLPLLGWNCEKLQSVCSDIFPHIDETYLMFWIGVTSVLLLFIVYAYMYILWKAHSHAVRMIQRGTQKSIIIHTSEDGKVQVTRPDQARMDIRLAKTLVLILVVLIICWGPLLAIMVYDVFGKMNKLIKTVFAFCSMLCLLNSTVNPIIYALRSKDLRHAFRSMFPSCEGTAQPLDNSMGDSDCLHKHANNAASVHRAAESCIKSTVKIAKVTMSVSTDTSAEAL
Sequence of Delta-type opioid receptor (P41143 whole entry): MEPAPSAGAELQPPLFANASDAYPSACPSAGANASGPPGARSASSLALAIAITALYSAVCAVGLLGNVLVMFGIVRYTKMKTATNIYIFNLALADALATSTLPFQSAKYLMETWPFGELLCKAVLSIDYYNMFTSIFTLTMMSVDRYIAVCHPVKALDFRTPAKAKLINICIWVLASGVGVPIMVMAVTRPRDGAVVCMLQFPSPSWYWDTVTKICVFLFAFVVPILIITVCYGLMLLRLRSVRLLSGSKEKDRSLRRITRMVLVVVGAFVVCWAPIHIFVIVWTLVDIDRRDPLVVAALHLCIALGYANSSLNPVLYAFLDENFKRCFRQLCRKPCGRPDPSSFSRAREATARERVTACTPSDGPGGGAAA
T3 sequence (P34972 whole entry): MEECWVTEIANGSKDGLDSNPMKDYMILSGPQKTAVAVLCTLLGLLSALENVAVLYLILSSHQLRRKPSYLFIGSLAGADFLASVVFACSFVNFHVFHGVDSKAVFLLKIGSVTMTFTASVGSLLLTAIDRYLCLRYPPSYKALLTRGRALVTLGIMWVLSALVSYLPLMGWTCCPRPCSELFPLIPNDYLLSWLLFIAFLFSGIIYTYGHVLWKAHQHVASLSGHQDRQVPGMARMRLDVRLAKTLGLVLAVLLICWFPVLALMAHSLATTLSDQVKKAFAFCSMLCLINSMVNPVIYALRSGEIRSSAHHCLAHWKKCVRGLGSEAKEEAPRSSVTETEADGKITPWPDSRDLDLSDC
Sequence of D(1B) dopamine receptor (P21918 whole entry): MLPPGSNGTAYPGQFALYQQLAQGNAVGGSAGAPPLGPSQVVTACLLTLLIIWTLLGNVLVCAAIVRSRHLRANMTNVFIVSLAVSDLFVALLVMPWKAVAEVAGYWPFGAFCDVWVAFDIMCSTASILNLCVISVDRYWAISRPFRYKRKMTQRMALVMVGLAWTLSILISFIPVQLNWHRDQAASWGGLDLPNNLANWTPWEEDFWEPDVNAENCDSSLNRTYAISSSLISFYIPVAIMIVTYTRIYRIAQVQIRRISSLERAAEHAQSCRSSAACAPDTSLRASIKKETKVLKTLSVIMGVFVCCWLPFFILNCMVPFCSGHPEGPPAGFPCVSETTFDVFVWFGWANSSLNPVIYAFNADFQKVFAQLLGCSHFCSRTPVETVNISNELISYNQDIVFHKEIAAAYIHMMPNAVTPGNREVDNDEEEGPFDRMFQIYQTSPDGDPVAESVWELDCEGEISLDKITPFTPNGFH
Sequence of 5-hydroxytryptamine receptor 1D (P28221 whole entry): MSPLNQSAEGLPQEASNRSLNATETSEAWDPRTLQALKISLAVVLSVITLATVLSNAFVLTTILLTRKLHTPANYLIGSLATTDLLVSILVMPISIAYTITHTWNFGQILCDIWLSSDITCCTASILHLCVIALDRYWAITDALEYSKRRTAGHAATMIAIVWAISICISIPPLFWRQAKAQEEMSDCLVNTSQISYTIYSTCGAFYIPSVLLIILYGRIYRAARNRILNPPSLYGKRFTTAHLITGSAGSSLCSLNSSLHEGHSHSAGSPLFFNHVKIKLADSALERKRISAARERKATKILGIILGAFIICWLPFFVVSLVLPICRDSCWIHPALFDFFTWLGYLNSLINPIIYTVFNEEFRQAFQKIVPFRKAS
Sequence of Sigma non-opioid intracellular receptor 1 (Q99720 whole entry): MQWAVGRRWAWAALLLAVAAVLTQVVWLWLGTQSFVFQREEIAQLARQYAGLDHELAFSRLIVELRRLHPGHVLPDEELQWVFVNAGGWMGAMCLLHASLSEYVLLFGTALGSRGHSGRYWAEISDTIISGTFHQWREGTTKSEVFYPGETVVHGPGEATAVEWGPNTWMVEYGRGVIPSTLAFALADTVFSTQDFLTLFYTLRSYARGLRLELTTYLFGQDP

- IC50 (P2Y purinoceptor 14 [1]): 639 nM
SMILES: O=C(O)c1cc(-c2ccc(C34CCNCC3C4(F)F)cc2)cc(-n2cc(-c3ccc(C(F)(F)F)cc3)nn2)c1 (stereo not given)

SMILES: C#CCCCCN1CCC(c2ccc(-c3cc(C(=O)O)cc4cc(-c5ccc(C(F)(F)F)cc5)ccc34)cc2)CC1
- Activity (Mus musculus): Active

SMILES: O=C(O)c1cc(-c2ccc(C34CCN(CC3)CC4)cc2)c2ccc(-c3ccc(C(F)(F)F)cc3)cc2c1
- IC50 (P2Y purinoceptor 14 [2]): 21.4 nM
- solubility ([3]; aqueous, read-out: solubility): 0.44 to 0.55 µg/mL (≈ 0.877 to 1.1 µM)
- solubility ([4]; aqueous, read-out: solubility): 1.5 to 14.3 µg/mL (≈ 2.99 to 28.5 µM)
- Stability [5]: 100%
- concentration at 4 h [6]: 292 nM
- solubility [7]: 1000 µg/mL (≈ 1990 µM)
- t1/2 [8]: 1.33 h
- t1/2 [9]: > 4 h
- fold change (FC) [10]: 1.24
- Cmax [11]: 900 ng/mL
- IC50 (P2Y purinoceptor 14 [12]): 38.1 nM
- Stability [13]: 100%
- half-life [14]: 5.1 h
- IC50 (P2Y purinoceptor 14 [15]): 57 nM
- concentration at 2 h [16]: 165 nM
- bioavailability [17]: 100%
- Drug uptake [18]: 200 to 400 ng/kg
- Activity (Mus musculus): Active
- IC50 (P2Y purinoceptor 14 [19]): 84.5 nM
- Tmax [20]: 3 to 4 h
- IC50 (HepG2): > 20000 nM
- t1/2 [21]: 1.12 h
- half-life [22]: 3.46 h

- Ki [23]: 2480 nM
- Ki [24]: 2910 nM
- Ki [25]: 500 nM
SMILES: NC(=O)c1ccc(-c2cc(C(=O)O)cc(-c3cn(-c4ccc(C(F)(F)F)cc4)nn3)c2)cc1

- Fu [26]: 0.83%
- Ki [27]: 4340 nM
SMILES: NCCCNC(=O)c1ccc(-c2cc(C(=O)O)cc(-n3cc(-c4ccc(C(F)(F)F)cc4)nn3)c2)s1
- Activity (Mus musculus): Active

SMILES: O=C(O)c1cc(-c2ccc(C3CCNCC3)cc2)cc(-n2cc(-c3ccc(C(F)(F)F)cc3)nn2)c1
- Activity (Mus musculus): inactive

- EC50 (Cannabinoid receptor 2 [28]): > 10000 nM
- Ki [23]: 3790 nM
- Fu [26]: 1.33%
- EC50 (Cannabinoid receptor 2 [29]): > 10000 nM
- Fu [30]: 1.25%
- EC50 (Cannabinoid receptor 1 [31]): > 10000 nM
- EC50 (Cannabinoid receptor 1 [32]): > 10000 nM
SMILES: O=C(O)c1cc(-c2ccc(C3CCNCC3)cc2)cc(-c2cn(-c3ccc(C(F)(F)F)cc3)nn2)c1
- Activity (Mus musculus): Active

- solubility ([3]; buffer): 2.32 µg/mL (≈ 4.48 µM)
- solubility ([4]; buffer): 0.09 µg/mL (≈ 0.174 µM)
- Ki (D(1B) dopamine receptor): 4380 nM
- Ki (Translocator protein): 510 nM
SMILES: CC(=O)N1CCC(c2ccc(-c3cc(C(=O)O)cc4cc(-c5ccc(C(F)(F)F)cc5)ccc34)cc2)CC1
- Activity (Mus musculus): Active
